Screening data: PubChem BioAssay, Broad Institute
Most compounds without a hit are left out; they make up all but 4% or so of the library.
FGF22 binding-1: binders of human FGF22 protein, primary screen, FGF22 synaptogenesis inhibitor project, biophysical, thermal shift, single point; activity (Tm shift, normalised), % at 9.99 µM; AID 651658, 2012; recombinant FGF22 thermal shift, SYPRO orange fluorescence; percent of sucrose octasulfate shift, DMSO zero; Fibroblast growth factor 22 (Homo sapiens), Q9HCT0; 340,000 tested, 1.5% active;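 active = mean Tm shift, scaled 0 neutral to 100 positive control, at about 1.3% or above, every replicate too, limit read from the data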
Target sequence (Q9HCT0 whole entry, looked up): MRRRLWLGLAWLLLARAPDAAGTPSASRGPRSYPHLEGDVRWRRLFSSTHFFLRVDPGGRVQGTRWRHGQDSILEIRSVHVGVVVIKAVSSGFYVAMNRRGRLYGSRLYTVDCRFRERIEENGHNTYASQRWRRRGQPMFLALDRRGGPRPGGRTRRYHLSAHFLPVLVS
FN deposition inh: inhibitors of fibronectin matrix deposition, primary screen, AH1F cells, Alexa488-fibronectin fluorescence, plate reader. inhibition, % at 12.6 µM. AH1F fibroblasts, overnight. 350,000 tested, 0.086% active. AID 743247, 2014;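 active = mean inhibition across replicates of 30% or more, regardless of how many single replicates reach that level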
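Schedule: 1 h cell adhesion before compound, then overnight fibronectin incubation; test system: AH1F fibroblast monolayer depositing Alexa488-labelled fibronectin into matrix; quantity: 10000 AH1F cells per well; probe or stimulus: fluorescent fibronectin at 24 nM final; signal: fluorescence, ex 485 nm, em 525 nm; evaluation: percent inhibition as loss of matrix-bound fibronectin fluorescence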
C2C12 statin: suppressors of statin myotoxicity in C2C12 myotubes, primary screen, cell-based, single point, plate reader; C2C12 myotubes + simvastatin, ATP luminescence, 48 h; scaled: DMSO 0, geranylgeraniol control 100; AID 602340, 2012; 330,000 tested, 0.78% active; rescue of ATP level, % at 7.49 µM;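 active = mean ATP rescue above about 67%, or every replicate alone reaching that limit, limit read from the data, passing the limit was not always enough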;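 also: myotubes were challenged with 10 µM simvastatin during compound exposure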
SIRT5 inh: SIRT5 desuccinylase inhibitors, primary screen, biochemical, fluorescence imaging, single point, set 5; inhibition, % at 15 µM; 330,000 tested, 1.1% active; NAD-dependent protein deacylase sirtuin-5, mitochondrial (Homo sapiens), Q9NXA8; Purified SirT5, succinyl-peptide AMC, trypsin-coupled fluorescence; in the data active = inhibition above about 15%
Target sequence (Q9NXA8 whole entry, looked up): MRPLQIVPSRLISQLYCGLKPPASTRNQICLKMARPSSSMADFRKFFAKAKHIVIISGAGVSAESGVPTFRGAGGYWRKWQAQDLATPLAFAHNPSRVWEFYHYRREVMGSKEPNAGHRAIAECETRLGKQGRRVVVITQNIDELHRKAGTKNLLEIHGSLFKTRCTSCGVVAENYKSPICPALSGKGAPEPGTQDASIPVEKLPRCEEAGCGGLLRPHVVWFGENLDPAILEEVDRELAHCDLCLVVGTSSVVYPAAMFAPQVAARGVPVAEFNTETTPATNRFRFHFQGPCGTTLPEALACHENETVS
rRNA inh HTS: reduced GFP signal of wild-type E. coli, primary screen, bacterial rRNA inhibitor project, GFP/RFP fluorescence, OD600, single point. E. coli WT GFP vs humanized-ribosome RFP mutants, 24 h; hits give low values; DMSO median 0, no signal -100. GFP signal change (wild-type ribosome), % (no concentration beside the values). 350,000 tested, 1.6% active. AID 720706, 2013;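 active = significant combined selectivity score with lowered wild-type GFP, culture density cut under 30%, mutant RFP and density less affected; inactive = any of these conditions unmet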
E-selectin induc: E-selectin induction in HUVECs, primary screen, imaging, HUVEC, immunofluorescence imaging, single point; AID 686992, 2013; activation, % at 7.58 µM; P16581; 260,000 tested, 0.37% active; normalized: neutral wells 0, TNF-alpha wells 100;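 active = mean E-selectin-positive cell signal at least 10% of the positive control, reached in at least 60% of replicates, without over 20% cell loss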
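material = human umbilical vein endothelial cells (HUVEC), E-selectin induction | quantity = 3,000 cells/well | medium = EGM-2 growth medium on 0.1% gelatin-coated wells | technique = immunofluorescence imaging | read-out basis = % PE-positive cells | control set = TNF-alpha positive control, DMSO neutral control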
FGF22 binding-2: binders of human FGF22 protein, dose response, FGF22 synaptogenesis inhibitor project, biophysical, thermal shift, cherry-pick retest. shares compounds with FGF22 binding-1. recombinant FGF22 thermal shift, SYPRO orange fluorescence. thermal shift activity, °C (ΔTm) at 38 µM. 1,000 tested, 2% active. AID 720646, 2013;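 active = fitted rise in melting shift crosses a set limit at or below the top valid dose tested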
FGF22 TSA DP: binders of human FGF22 protein, dose response, FGF22 synaptogenesis inhibitor project, biophysical, thermal shift, dry powder. AID 743017, 2013. shares compounds with FGF22 binding-1. Thermal shift assay, SYPRO orange, melting temperature shift. Tm shift (activity), % at 38 µM. 50 tested, under 10 active;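 active = compounds whose fitted dose curve of melting temperature shift rises past a set threshold within the tested doses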
TSA no protein: compound-only thermal shift signal without protein, dose response, artefact control for FGF22 binder project, biochemical, cherry-picked samples, RT-PCR instrument | shares compounds with FGF22 binding-1 | compound-only SYPRO orange thermal shift counter-screen, no protein | AC50, µM (doses to about 38 µM) | 1,000 tested, 2% active | AID 743019, 2013;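 active = rising signal whose fitted curve reaches the 0.54 level within the top valid dose, showing a melting point, actives reach about 13 µM in these data; inactive = the rest, including activity in the opposite direction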; also: value is where the raw curve crosses a fixed level and not half-maximal
A number is an active result; n = inactive; x = no result given.

SMILES	FGF22 binding-1	FN deposition inh	C2C12 statin	SIRT5 inh	rRNA inh HTS	E-selectin induc	FGF22 binding-2	TSA no protein	others
Cc1nc2ccc(NC(=O)c3cc([N+](=O)[O-])cc([N+](=O)[O-])c3Cl)cc2s1	2.1	n	x	n	n	n	n	n
COc1ccccc1NC(=O)N[C@H]1CC[C@@H](CC(=O)N2CCC(Cc3ccccc3)CC2)O[C@H]1CO	n	n	n	n	n	n	x	x
CCCOC(=O)c1ccc(Oc2cn[nH]c2-c2ccc(O)cc2O)cc1	1.5	n	n	n	n	n	n	n
CC(=O)C1=C(O)C(=O)N(c2ccc(S(=O)(=O)Nc3nccs3)cc2)C1c1ccc(F)cc1 (stereo not given)	1.7	n	x	n	n	n	n	n
COc1cc(/C=N/NC(=O)c2cc3ccccc3[nH]2)ccc1O	2.7	n	n	n	n	x	n	n	FGF22 TSA DP=n
O=C(C[C@H]1CC[C@@H]2[C@H](COC[C@H](O)CN2S(=O)(=O)c2cccc(F)c2)O1)Nc1ccccc1	2.0	n	n	n	n	n	n	n
C[C@@H]1CN([C@@H](C)CO)C(=O)Cc2cc(NC(=O)Cn3cnnn3)ccc2O[C@H]1CN(C)Cc1ccc(Cl)c(Cl)c1	n	n	n	n	n	n	x	x
O=c1c(O)c(-c2cc(O)c(O)c(O)c2)oc2cc(O)cc(O)c12	1.5	n	n	n	-24.0	n	n	n
O=C(CCNS(=O)(=O)c1ccc(Br)cc1)NCc1ccc(F)cc1	n	n	n	n	n	x	x	x
Cc1ccc(S(=O)(=O)N[C@@H]2C=C[C@@H](CC(=O)N3CCc4ccccc4C3)O[C@@H]2CO)cc1	1.3	x	n	n	n	n	n	n
C[C@@H]1CN([C@@H](C)CO)C(=O)c2cccc(NC(=O)c3ccc(-c4nccs4)cc3)c2O[C@@H]1CN(C)C	5.0	n	n	n	n	n	n	n
CCOc1ccc(NC(=O)c2ccco2)cc1	x	n	n	x	x	x	x	x
Cc1ccn(-c2ccc(NC(=O)c3cccs3)cc2)n1	1.8	n	n	n	n	x	n	n	FGF22 TSA DP=n
C[C@@H]1CN([C@@H](C)CO)C(=O)c2cccc(NS(=O)(=O)c3cn(C)cn3)c2O[C@@H]1CN(C)S(=O)(=O)c1ccc(Cl)cc1	1.5	n	n	n	n	n	n	n
CO[C@@H]1CN(C)C(=O)c2ccc(NC(C)=O)cc2OC[C@H](C)N(Cc2nccs2)C[C@@H]1C	n	n	n	n	n	n	x	x
CCOc1ccc(NS(=O)(=O)c2ccc(C(=O)NCc3cccnc3)cc2)cc1	n	n	n	n	n	n	x	x
CC(=O)Nc1cccc(C(=O)N/N=C/c2c[nH]c3ccccc23)c1	3.8	n	n	n	n	n	x	n	FGF22 TSA DP=n
O=C(COC(=O)c1ccccc1C(=O)c1ccccc1)NCCc1ccccc1	n	n	n	n	n	x	x	x
CCCCN(C=O)c1c(CC)nc2ccc(C(=O)N3CCN(c4ccccc4)CC3)cn12	n	n	n	n	n	n	x	x
O=S(=O)(c1ccc(Cl)cc1)N1CCN(Cc2c[nH]c3ccccc23)CC1	x	n	n	x	x	x	x	x
c1ccc(N2CCN(Cc3ccc4c(c3)OCO4)CC2)nc1	n	n	n	n	n	n	x	x
C[C@@H]1CN([C@@H](C)CO)C(=O)c2cc(NC(=O)C3CC3)ccc2O[C@@H]1CN(C)C(=O)Nc1ccc2c(c1)OCO2	2.4	x	n	n	n	n	n	n
Cc1cc(C)cc(NC(=O)CN2C(=O)NC(Cc3c[nH]c4ccccc34)C2=O)c1 (stereo not given)	1.6	n	n	n	n	x	x	n
COc1ccc2c3c(n(C)c2c1)[C@@H](CO)N(C(=O)C1CCCCC1)CC31CCN(C(=O)c2ccncc2)CC1	n	x	x	x	n	n	x	x
COc1ccccc1-c1ccc2c(c1)O[C@@H](CN(C)C(=O)Nc1cccc(F)c1)[C@H](C)CN([C@@H](C)CO)S2(=O)=O	2.0	x	n	n	n	x	n	11.3µM
SMILES	FGF22 binding-1	FN deposition inh	C2C12 statin	SIRT5 inh	rRNA inh HTS	E-selectin induc	FGF22 binding-2	TSA no protein	others
CCC(=O)N1[C@@H]2Cn3c(cccc3=O)[C@H]1[C@@H](C(=O)NC1CCC1)[C@@H]2CO	n	x	n	n	n	n	x	x
CO[C@@H]1CN(C)C(=O)c2cc(NC(=O)C3CCOCC3)ccc2OC[C@H](C)N(C(C)=O)C[C@@H]1C	x	n	n	x	n	n	x	x
CN1C(=O)c2cc(NC(=O)c3cccc(F)c3)ccc2OC[C@@H]2O[C@H](CC(=O)NCc3ccccc3)CC[C@@H]21	2.2	n	n	x	n	n	n	n
O=C(NC[C@@H]1[C@H](c2ccccc2)[C@H](CO)N1C(=O)Cc1cccnc1)C1CC1	1.4	n	n	n	n	n	n	n
COCC#Cc1cnc2c(c1)C(=O)N([C@H](C)CO)C[C@H](C)[C@@H](CN(C)C(=O)c1cccc(F)c1)O2	n	n	n	n	n	n	x	x
O=C(C[C@H]1C[C@@H]2c3cc(NC(=O)NC4CCCC4)ccc3O[C@@H]2[C@H](CO)O1)NCc1ccc2c(c1)OCO2	1.9	x	n	n	n	n	n	n
Cc1noc(C)c1NC(=O)N(C)C[C@@H]1Oc2c(NC(=O)C3CCOCC3)cccc2C(=O)N([C@H](C)CO)C[C@@H]1C	n	n	n	n	n	n	x	x
COCC(=O)N(C)C[C@H]1[C@H](c2ccccc2)[C@H](CO)N1C(=O)Cc1cccnc1	n	n	n	n	n	n	x	x
COc1ccc(C(=O)N2CCCCC2)cc1S(=O)(=O)Nc1cccc(C(=O)O)c1	1.7	x	n	n	n	x	n	11µM
CC(C)NC(=O)N(C)C[C@@H]1Oc2c(NC(=O)C3CC3)cccc2C(=O)N([C@H](C)CO)C[C@H]1C	n	n	n	n	n	n	x	x
COc1ccc(CCC(C)NC(=O)Cc2ccc(OC)c(OC)c2)c(OC)c1 (stereo not given)	28.9	n	n	n	n	x	n	n
CCC(=O)N1[C@@H](CO)[C@@H]2c3ccccc3N(S(=O)(=O)c3ccc(F)cc3)C[C@@H]21	1.4	n	n	n	n	n	n	n
Cc1nn(Cc2cccc(C(=O)O)c2)c(C)c1[N+](=O)[O-]	n	n	x	n	n	n	x	x
